In ChEMBL document CHEMBL2311271 (Eur J Med Chem, 2013):
pIC50: −log10 of the molar value.

system: Bel-7402; test: Cytotoxicity against human Bel7402 cells by MTT assay; type: functional, cell-based
Procedure, shortened: (§1)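 Cells grown in RPMI-1640 with 10% fetal calf serum plus penicillin and streptomycin, 37 °C, 5% CO₂. Compounds in DMSO, final ≤2% (v/v), tested in 96-well cultures with MTT staining. IC₅₀ = concentration cutting optical density 50% versus untreated cells; three replicate wells per point; mean of three independent determinations.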

Structure (SMILES)	pIC50
CCn1c2cc(OCc3ccccc3)ccc2c2ccnc(C)c21	< 4.00
CCCCn1c2cc(OCC(O)C(F)(F)F)ccc2c2ccnc(C)c21 (stereo not drawn)	4.21
CCCCCCCCOc1ccc2c3ccnc(C)c3n(CCCC)c2c1	< 4.00
CCCCn1c2cc(OCc3ccccc3)ccc2c2ccnc(C)c21	< 4.00
CCCCn1c2cc(OCc3c(F)c(F)c(F)c(F)c3F)ccc2c2ccnc(C)c21	< 4.00
Cc1nccc2c3ccc(OCC(C)C)cc3n(CC(C)C)c12	4.37
CCCCCCCCCCOc1ccc2c3ccnc(C)c3n(CC(C)C)c2c1	< 4.00
Cc1nccc2c3ccc(OCCCc4ccccc4)cc3n(CC(C)C)c12	< 4.00
CCCCOc1ccc2c3ccnc(C)c3n(CCCc3ccccc3)c2c1	4.46
Cc1nccc2c3ccc(OCC(C)C)cc3n(CCCc3ccccc3)c12	4.41
CC(C)=CCOc1ccc2c3ccnc(C)c3n(CCCc3ccccc3)c2c1	4.61
Cc1nccc2c3ccc(OCCCc4ccccc4)cc3n(CCCc3ccccc3)c12	< 4.00
CCn1c2cc(OC(C)C)ccc2c2ccnc(C)c21	4.36
CCCCOc1ccc2c3ccnc(C)c3n(CC)c2c1	4.28
CCCCCCCCCCOc1ccc2c3ccnc(C)c3n(CC)c2c1	< 4.00
CCn1c2cc(OCc3c(F)c(F)c(F)c(F)c3F)ccc2c2ccnc(C)c21	< 4.00

system: U-251; test: Cytotoxicity against human U251 cells by MTT assay; type: functional, cell-based; procedure, shortened: as §1

Structure (SMILES)	pIC50
CCOc1ccc2c3cc[n+](Cc4ccccc4)c(C)c3n(CC)c2c1	4.82
Cc1nccc2c3ccc(OCC(C)C)cc3n(CC(C)C)c12	4.30

system: A549; test: Cytotoxicity against human A549 cells by MTT assay; type: functional, cell-based; procedure, shortened: as §1

Structure (SMILES)	pIC50
CCOc1ccc2c3cc[n+](Cc4ccccc4)c(C)c3n(CC)c2c1	4.95
CCCCn1c2cc(OCc3ccccc3)ccc2c2ccnc(C)c21	4.74
Cc1nccc2c3ccc(OCC(C)C)cc3n(CC(C)C)c12	4.49

system: 786-0; test: Cytotoxicity against human 786-0 cells by MTT assay; type: functional, cell-based; procedure, shortened: as §1

Structure (SMILES)	pIC50
CCOc1ccc2c3cc[n+](Cc4ccccc4)c(C)c3n(CC)c2c1	5.02
CCCCn1c2cc(OCc3ccccc3)ccc2c2ccnc(C)c21	5.00
Cc1nccc2c3ccc(OCC(C)C)cc3n(CC(C)C)c12	4.74

system: not listed separately; test: Cytotoxicity against human Blu-87 cells by MTT assay; type: functional, cell-based; procedure, shortened: as §1

Structure (SMILES)	pIC50
CCOc1ccc2c3cc[n+](Cc4ccccc4)c(C)c3n(CC)c2c1	4.63
CCCCn1c2cc(OCc3ccccc3)ccc2c2ccnc(C)c21	4.49
Cc1nccc2c3ccc(OCC(C)C)cc3n(CC(C)C)c12	4.49

system: MCF7; test: Cytotoxicity against human MCF7 cells by MTT assay; type: functional, cell-based; procedure, shortened: as §1

Structure (SMILES)	pIC50
CCn1c2cc(OCc3ccccc3)ccc2c2ccnc(C)c21	< 4.00
CCCCn1c2cc(OCC(O)C(F)(F)F)ccc2c2ccnc(C)c21 (stereo not drawn)	4.48
CCCCCCCCOc1ccc2c3ccnc(C)c3n(CCCC)c2c1	4.87
CCCCn1c2cc(OCc3ccccc3)ccc2c2ccnc(C)c21	4.77
CCCCn1c2cc(OCc3c(F)c(F)c(F)c(F)c3F)ccc2c2ccnc(C)c21	< 4.00
Cc1nccc2c3ccc(OCC(C)C)cc3n(CC(C)C)c12	4.53
CCCCCCCCCCOc1ccc2c3ccnc(C)c3n(CC(C)C)c2c1	< 4.00
Cc1nccc2c3ccc(OCCCc4ccccc4)cc3n(CC(C)C)c12	4.71
CCCCOc1ccc2c3ccnc(C)c3n(CCCc3ccccc3)c2c1	4.16
Cc1nccc2c3ccc(OCC(C)C)cc3n(CCCc3ccccc3)c12	< 4.00
CC(C)=CCOc1ccc2c3ccnc(C)c3n(CCCc3ccccc3)c2c1	< 4.00
Cc1nccc2c3ccc(OCCCc4ccccc4)cc3n(CCCc3ccccc3)c12	< 4.00
CCn1c2cc(OC(C)C)ccc2c2ccnc(C)c21	< 4.00
CCCCOc1ccc2c3ccnc(C)c3n(CC)c2c1	4.73
CCCCCCCCCCOc1ccc2c3ccnc(C)c3n(CC)c2c1	4.34
CCn1c2cc(OCc3c(F)c(F)c(F)c(F)c3F)ccc2c2ccnc(C)c21	< 4.00

system: HeLa; test: Cytotoxicity against human HeLa cells by MTT assay; type: functional, cell-based; procedure, shortened: as §1

Structure (SMILES)	pIC50
CCn1c2cc(OCc3ccccc3)ccc2c2ccnc(C)c21	< 4.00
CCCCCCCCCCOc1ccc2c3ccnc(C)c3n(CCCC)c2c1	< 4.00
CCCCCCCCOc1ccc2c3ccnc(C)c3n(CCCc3ccccc3)c2c1	< 4.00
CCCCn1c2cc(OCC(O)C(F)(F)F)ccc2c2ccnc(C)c21 (stereo not drawn)	< 4.00
CCCCCCCCOc1ccc2c3ccnc(C)c3n(CCCC)c2c1	< 4.00
CCCCn1c2cc(OCc3ccccc3)ccc2c2ccnc(C)c21	4.33
CCCCn1c2cc(OCc3c(F)c(F)c(F)c(F)c3F)ccc2c2ccnc(C)c21	< 4.00
Cc1nccc2c3ccc(OCC(C)C)cc3n(CC(C)C)c12	4.49
CCCCCCCCCCOc1ccc2c3ccnc(C)c3n(CC(C)C)c2c1	5.70
Cc1nccc2c3ccc(OCCCc4ccccc4)cc3n(CC(C)C)c12	4.56
CCCCOc1ccc2c3ccnc(C)c3n(CCCc3ccccc3)c2c1	4.05
Cc1nccc2c3ccc(OCC(C)C)cc3n(CCCc3ccccc3)c12	< 4.00
CC(C)=CCOc1ccc2c3ccnc(C)c3n(CCCc3ccccc3)c2c1	< 4.00
Cc1nccc2c3ccc(OCCCc4ccccc4)cc3n(CCCc3ccccc3)c12	< 4.00
CCn1c2cc(OC(C)C)ccc2c2ccnc(C)c21	4.56
CCCCOc1ccc2c3ccnc(C)c3n(CC)c2c1	4.53
CCCCCCCCCCOc1ccc2c3ccnc(C)c3n(CC)c2c1	< 4.00
CCn1c2cc(OCc3c(F)c(F)c(F)c(F)c3F)ccc2c2ccnc(C)c21	< 4.00

system: A-375; test: Cytotoxicity against human A375 cells by MTT assay; type: functional, cell-based; procedure, shortened: as §1

Structure (SMILES)	pIC50
CCOc1ccc2c3cc[n+](Cc4ccccc4)c(C)c3n(CC)c2c1	5.17
CCCCn1c2cc(OCc3ccccc3)ccc2c2ccnc(C)c21	4.54
Cc1nccc2c3ccc(OCC(C)C)cc3n(CC(C)C)c12	4.65

system: OS-RC-2; test: Cytotoxicity against human OS-RC2 cells by MTT assay; type: functional, cell-based; procedure, shortened: as §1

Structure (SMILES)	pIC50
CCOc1ccc2c3cc[n+](Cc4ccccc4)c(C)c3n(CC)c2c1	5.11
Cc1nccc2c3ccc(OCC(C)C)cc3n(CC(C)C)c12	4.52

system: 769-P; test: Cytotoxicity against human 769-P cells by MTT assay; type: functional, cell-based; procedure, shortened: as §1

Structure (SMILES)	pIC50
CCOc1ccc2c3cc[n+](Cc4ccccc4)c(C)c3n(CC)c2c1	5.19
CCCCn1c2cc(OCc3ccccc3)ccc2c2ccnc(C)c21	4.77
Cc1nccc2c3ccc(OCC(C)C)cc3n(CC(C)C)c12	4.51

system: SCaBER; test: Cytotoxicity against human SCaBER cells by MTT assay; type: functional, cell-based; procedure, shortened: as §1

Structure (SMILES)	pIC50
CCOc1ccc2c3cc[n+](Cc4ccccc4)c(C)c3n(CC)c2c1	4.70
CCCCn1c2cc(OCc3ccccc3)ccc2c2ccnc(C)c21	4.40
Cc1nccc2c3ccc(OCC(C)C)cc3n(CC(C)C)c12	4.54

system: KB; test: Cytotoxicity against human KB cells by MTT assay; type: functional, cell-based; procedure, shortened: as §1

Structure (SMILES)	pIC50
CCOc1ccc2c3cc[n+](Cc4ccccc4)c(C)c3n(CC)c2c1	5.34
CCCCn1c2cc(OCc3ccccc3)ccc2c2ccnc(C)c21	4.35
Cc1nccc2c3ccc(OCC(C)C)cc3n(CC(C)C)c12	4.56

system: HT-29; test: Cytotoxicity against human HT-29 cells by MTT assay; type: functional, cell-based; procedure, shortened: as §1

Structure (SMILES)	pIC50
CCOc1ccc2c3cc[n+](Cc4ccccc4)c(C)c3n(CC)c2c1	4.99
CCCCn1c2cc(OCc3ccccc3)ccc2c2ccnc(C)c21	4.57
Cc1nccc2c3ccc(OCC(C)C)cc3n(CC(C)C)c12	4.45

system: BGC-823; test: Cytotoxicity against human BGC823 cells by MTT assay; type: functional, cell-based; procedure, shortened: as §1

Structure (SMILES)	pIC50
CCn1c2cc(OCc3ccccc3)ccc2c2ccnc(C)c21	4.76
CCCCn1c2cc(OCC(O)C(F)(F)F)ccc2c2ccnc(C)c21 (stereo not drawn)	4.02
CCCCCCCCOc1ccc2c3ccnc(C)c3n(CCCC)c2c1	4.81
CCCCn1c2cc(OCc3ccccc3)ccc2c2ccnc(C)c21	4.76
CCCCn1c2cc(OCc3c(F)c(F)c(F)c(F)c3F)ccc2c2ccnc(C)c21	4.74
Cc1nccc2c3ccc(OCC(C)C)cc3n(CC(C)C)c12	4.58
CCCCCCCCCCOc1ccc2c3ccnc(C)c3n(CC(C)C)c2c1	4.13
Cc1nccc2c3ccc(OCCCc4ccccc4)cc3n(CC(C)C)c12	4.73
CCCCOc1ccc2c3ccnc(C)c3n(CCCc3ccccc3)c2c1	4.85
Cc1nccc2c3ccc(OCC(C)C)cc3n(CCCc3ccccc3)c12	4.64
CC(C)=CCOc1ccc2c3ccnc(C)c3n(CCCc3ccccc3)c2c1	4.49
Cc1nccc2c3ccc(OCCCc4ccccc4)cc3n(CCCc3ccccc3)c12	4.70
CCn1c2cc(OC(C)C)ccc2c2ccnc(C)c21	4.22
CCCCOc1ccc2c3ccnc(C)c3n(CC)c2c1	4.81
CCCCCCCCCCOc1ccc2c3ccnc(C)c3n(CC)c2c1	4.82
CCn1c2cc(OCc3c(F)c(F)c(F)c(F)c3F)ccc2c2ccnc(C)c21	< 4.00

system: HepG2; test: Cytotoxicity against human HepG2 cells by MTT assay; type: functional, cell-based; procedure, shortened: as §1

Structure (SMILES)	pIC50
CCn1c2cc(OCc3ccccc3)ccc2c2ccnc(C)c21	4.81
CCCCCCCCCCOc1ccc2c3ccnc(C)c3n(CCCC)c2c1	< 4.00
Cc1nccc2c3ccc(OCc4c(F)c(F)c(F)c(F)c4F)cc3n(CCCc3ccccc3)c12	< 4.00
CCCCCCCCOc1ccc2c3ccnc(C)c3n(CCCc3ccccc3)c2c1	< 4.00
CCCCn1c2cc(OCC(O)C(F)(F)F)ccc2c2ccnc(C)c21 (stereo not drawn)	< 4.00
CCCCCCCCOc1ccc2c3ccnc(C)c3n(CCCC)c2c1	4.87
CCCCn1c2cc(OCc3ccccc3)ccc2c2ccnc(C)c21	4.75
CCCCn1c2cc(OCc3c(F)c(F)c(F)c(F)c3F)ccc2c2ccnc(C)c21	4.87
Cc1nccc2c3ccc(OCC(C)C)cc3n(CC(C)C)c12	4.43
CCCCCCCCCCOc1ccc2c3ccnc(C)c3n(CC(C)C)c2c1	< 4.00
Cc1nccc2c3ccc(OCCCc4ccccc4)cc3n(CC(C)C)c12	4.56
CCCCOc1ccc2c3ccnc(C)c3n(CCCc3ccccc3)c2c1	4.91
Cc1nccc2c3ccc(OCC(C)C)cc3n(CCCc3ccccc3)c12	4.89
CC(C)=CCOc1ccc2c3ccnc(C)c3n(CCCc3ccccc3)c2c1	4.68
Cc1nccc2c3ccc(OCCCc4ccccc4)cc3n(CCCc3ccccc3)c12	4.78
CCn1c2cc(OC(C)C)ccc2c2ccnc(C)c21	4.28
CCCCOc1ccc2c3ccnc(C)c3n(CC)c2c1	4.79
CCCCCCCCCCOc1ccc2c3ccnc(C)c3n(CC)c2c1	4.85
CCn1c2cc(OCc3c(F)c(F)c(F)c(F)c3F)ccc2c2ccnc(C)c21	< 4.00
